From ChEMBL document CHEMBL5113496, “A systematic exploration of boceprevir-based main protease inhibitors as SARS-CoV-2 antivirals” (Eur J Med Chem, 2022)

Experiments:
SARS-CoV-2 [1] = experiment: Antiviral activity against SARS-CoV2 Delta infected in African green monkey Vero E6 cells assessed as reduction in viral plaques incubated for 3 days by plaque reduction neutralization test; format: functional, organism-based; conditions: Severe acute respiratory syndrome coronavirus 2, Delta, Vero C1008, 72 h
[2] = Cytotoxicity against HEK293T/17 cells assessed as inhibition of cell growth incubated for 48 hrs by MTT assay; format: toxicity, cell-based; conditions: human, hek293t/17, 48 h
Procedure, shortened: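 293T cells seeded and held 24 h at 37 °C, 5% CO2, then exposed in triplicate for 48 h to a range of compound concentrations. Compounds were taken from DMSO stocks and diluted in culture medium. Viability was read by MTT. CC50 was taken from normalised % viability plotted against log10 concentration.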

SARS-CoV-2 [3] = experiment: Antiviral activity against SARS-CoV2 USA-WA1/2020 infected in African green monkey Vero E6 cells assessed as reduction in viral plaques incubated for 3 days by plaque reduction neutralization test; format: functional, organism-based; conditions: Severe acute respiratory syndrome coronavirus 2, USA-WA1/2020, Vero C1008, 72 h
SARS-CoV-2 [4] = experiment: Antiviral activity against SARS-CoV2 Beta infected in African green monkey Vero E6 cells assessed as reduction in viral plaques incubated for 3 days by plaque reduction neutralization test; format: functional, organism-based; conditions: Severe acute respiratory syndrome coronavirus 2, Beta, Vero C1008, 72 h

| Structure (SMILES) | EC50 (SARS-CoV-2 [1]) [µM] | CC50 [2] [µM] | EC50 (SARS-CoV-2 [3]) [µM] | EC50 (SARS-CoV-2 [4]) [µM] |
| --- | --- | --- | --- | --- |
| CC(C)(C)OC(=O)N[C@H](C(=O)N1C[C@H]2[C@@H]([C@H]1C(=O)N[C@H](C=O)C[C@@H]1CCNC1=O)C2(C)C)C(C)(C)C | 1 | 34.2 | 0.61 | – |
| CC(C)(C)[C@H](NC(=O)OCc1ccccc1)C(=O)N1C[C@H]2[C@@H]([C@H]1C(=O)N[C@H](C=O)C[C@@H]1CCNC1=O)C2(C)C | 1.04 | 144 | 2.94 | 0.86 |
| C[C@@H](OC(C)(C)C)[C@H](NC(=O)OCc1ccccc1)C(=O)N1C[C@H]2[C@@H]([C@H]1C(=O)N[C@H](C=O)C[C@@H]1CCNC1=O)C2(C)C | 0.75 | 163 | 1.08 | 2.28 |
